The test system of one assay is MCF7. The experiment in a line: Cytotoxicity against human MCF7 cells after 72 hrs by Alamar Blue assay. The class given is functional, cell-based. As to conditions: MCF7, 72 h. In a few lines:
(§1)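 Cells seeded and grown at 37 °C under 5% CO2 for 24 h, then compounds in DMSO added in duplicate wells. Exposure 72 h at 37 °C, then media replaced with fresh media plus AlamarBlue and fluorescence read. Growth was computed from mean fluorescence at time zero, after 72 h with test substance, and after 72 h with vehicle control. IC50 derived.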
A general note: Alamar Blue is a resazurin reagent that responds to reducing activity.

A further assay deals with A549. The experiment in a line: Cytotoxicity against human A549 cells after 72 hrs by Alamar Blue assay. To be noted: A549, 72 h. The class given is functional, cell-based. A digest of the protocol: as §1

The IC50 is the concentration at which inhibition is half-maximal. Lower therefore signals inhibition by little substance. Consider `COC(=O)c1cccc2oc(-c3cccc4oc(-c5ccccc5O)nc34)nc12`, for which the IC50 with MCF7 was 1.4 µM; in the assay on A549, 2 µM.
Taken in the same sequence, the figures for `CC(C)=NNC(=O)c1cc2nc(C)[nH]c2cc1[N+](=O)[O-]` were > 100 µM and > 100 µM.
Taken in the same sequence, the figures for `CC(C)=NNC(=O)c1ccc2[nH]c(C)nc2c1` were > 100 µM and > 100 µM.
As to `Cc1nc2cc(C(=O)N/N=C\c3c[nH]c4ccccc34)c([N+](=O)[O-])cc2[nH]1`, the concentration for half-maximal inhibition (IC50) with MCF7 and in the assay on A549 was > 100 µM in each case.
On to `Cc1nc2cc(C(=O)O)ccc2[nH]1`, for which the IC50 in the assay on MCF7 and in the assay on A549 was > 100 µM throughout.
Turning to `CCOC(=O)c1ccc2[nH]c(C)nc2c1`, the figures for the IC50 with MCF7 and in the assay with A549 were 62 µM and > 100 µM, respectively.
On to `CCOC(=O)c1cc2nc(C)[nH]c2cc1[N+](=O)[O-]`, for which the IC50 in the assay on MCF7 and in the assay on A549 was > 100 µM throughout.
For `Cc1ccc(/C=N\NC(=O)c2cc3nc(C)[nH]c3cc2[N+](=O)[O-])cc1`, the IC50 amounted to 3 µM in the assay with MCF7 and 73 µM in the assay with A549.
Taken in the same sequence, the figures for `Cc1nc2cc(C(=O)N/N=C\c3ccccn3)c([N+](=O)[O-])cc2[nH]1` were > 100 µM and > 100 µM.
In the case of `Cc1nc2cc(C(=O)NN)c([N+](=O)[O-])cc2[nH]1`, the IC50 with MCF7 and in the assay on A549 was > 100 µM throughout.
For `Cc1nc2cc(C(=O)N/N=C\c3ccco3)c([N+](=O)[O-])cc2[nH]1`, the IC50 with MCF7 was 81 µM; with A549, > 100 µM.
For the molecule `Cc1nc2cc(C(=O)N/N=C\c3ccc(C)o3)c([N+](=O)[O-])cc2[nH]1`, the IC50 in the assay with MCF7 and in the assay with A549 was > 100 µM each time.
For the molecule `CCN1CCN(C(=O)N[C@@H](C(=O)N[C@@H]2C(=O)N3C(C(=O)O)=C(CSc4nnnn4C)CS[C@H]23)c2ccc(O)cc2)C(=O)C1=O` [CEFOPERAZONE], the IC50 with MCF7 and with A549 was > 100 µM throughout.
For `CO[C@@]12[C@H](COC(N)=O)C3=C(C(=O)C(C)=C(N)C3=O)N1C[C@@H]1N[C@@H]12` [MITOMYCIN], the figures for the IC50 with MCF7 and in the assay with A549 were 0.2 µM and 0.4 µM, respectively.
